From ChEMBL document CHEMBL3739269, “Suppression of store overload-induced calcium release by hydroxylated metabolites of carvedilol” (Bioorg Med Chem Lett, 2016)
The source made the active and inactive calls. The calls are words filed in the database; no cut-off is given here.

What was measured:
Settings in all cases: Homo sapiens
[1] = Inhibition of RyR2 R4496C mutant-mediated store overload-induced calcium release in HEK293 cells assessed as reduction in amplitude of spontaneous calcium oscillations by fura-2 AM dye based fluorescence assay; format: cell-based
Method in brief: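 Single-cell fura-2 ratio traces were recorded in R4496C RyR2-expressing HEK293 cells. Cells were perfused continuously with increasing concentrations (0, 3, 10, 30 µM) without pre-incubation. The amplitude of spontaneous Ca²⁺ oscillations was compared before and after each addition.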

HEK293 [2] = assay: Inhibition of RyR2 R4496C mutant in HEK293 cells assessed as inhibition of store overload-induced calcium release at 30 uM by fura-2 AM dye based fluorescence assay; format: cell-based
Method in brief: (§1)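 HEK293 cells expressing RyR2 R4496C, loaded with fura-2 AM, were followed by single-cell Ca²⁺ imaging. Cells were perfused continuously with rising drug levels (0, 3, 10, 30 µM) without pre-incubation. Read-out was the percentage of cells showing spontaneous Ca²⁺ oscillations at each concentration.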

HEK293 [3] = assay: Inhibition of RyR2 R4496C mutant in HEK293 cells assessed as inhibition of store overload-induced calcium release at 10 uM by fura-2 AM dye based fluorescence assay; format: cell-based; method in brief: as §1
HEK293 [4] = assay: Inhibition of RyR2 R4496C mutant in HEK293 cells assessed as reduction of caffeine-induced calcium release at 30 uM by fura-2 AM dye based fluorescence assay; format: cell-based
Method in brief: (§2)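 Fura-2 ratio imaging of single HEK293 cells expressing mutant RyR2 (R4496C), perfused with compound up to 30 µM without pre-incubation. Cytosolic Ca²⁺ level was monitored, and caffeine, a RyR2 agonist, was then added to trigger Ca²⁺ release. Amplitude of the caffeine-induced release was read from the traces.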

HEK293 [5] = assay: Induction of cytosolic calcium level in HEK293 cells expressing RyR2 R4496C mutant at 30 uM by fura-2 AM dye based fluorescence assay; format: functional, cell-based; method in brief: as §2

| IC50 [1] | Compound | inhibition (HEK293 [2]) | inhibition (HEK293 [3]) | inhibition (HEK293 [4]) | Activity (HEK293 [5]) |
| --- | --- | --- | --- | --- | --- |
| 10.4 µM | COc1cc(O)ccc1OCCNCC(O)COc1cccc2[nH]c3ccccc3c12 (stereo not given) | Active | 10% | inactive | inactive |
| 9.4 µM | COc1ccccc1OCCNCC(O)COc1c(O)ccc2[nH]c3ccccc3c12 (stereo not given) | Active | 70% | Active | Active |
| 19.4 µM | COc1ccc(O)cc1OCCNCC(O)COc1cccc2[nH]c3ccccc3c12 (stereo not given) | 80% | 10% | inactive | inactive |
